ChEMBL document CHEMBL1130330, “Synthesis of gonadotropin-releasing hormone III analogs. Structure-antitumor activity relationships” (1997)
Square brackets hold non-standard residues; d marks the D form. Peptide text beside a SMILES is read from it. pGlu = O=C1CC[C@@H](C(=O)O)N1

Legend:
PC-3 [1] = experiment: The concentration to inhibit cell proliferation of PC3 human tumor cell lines; format: functional
Outline: (§1)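 Cell proliferation assay with peptide treatment. Cells are released from Petri dishes by trypsinization and counted directly. Results are expressed as percentage of control values.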

Ishikawa = experiment: The concentration to inhibit colony formation of Ishikawa human tumor cell lines; format: functional
Outline: (§2)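 Clonogenic assay on human tumor cell lines, with each peptide at 50 (unit as printed). Colony formation reflects cell survival. Results are given as % inhibition of colony formation relative to untreated controls, mean ± deviation.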

MCF7 [2] = experiment: (§3) The concentration to inhibit colony formation of MCF-7 human tumor cell lines; format: functional; outline: as §2
Homo sapiens = species: Homo sapiens; experiment: as §3; format: functional, MCF7; outline: as §2
MDA-MB-231 [3] = experiment: The concentration to inhibit cell proliferation of MDA-MB-231 human tumor cell lines using the sulforhodamine B assay; format: functional
Outline: (§4)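 Sulforhodamine B assay with each peptide at 50 (unit as printed). Dye bound to cells is quantified spectrophotometrically. Results are expressed as % inhibition relative to control, mean ± deviation.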

MCF7 [4] = experiment: The concentration to inhibit cell proliferation of MCF-7 human tumor cell lines using the sulforhodamine B assay; format: functional; outline: as §4
MDA-MB-231 [5] = experiment: The concentration to inhibit colony formation of MDA-MB-231 human tumor cell lines; format: functional; outline: as §2
MDA-MB-231 [6] = experiment: The concentration to inhibit cell proliferation of MDA-MB-231 human tumor cell lines; format: functional; outline: as §1
PC-3 [7] = experiment: The concentration to inhibit colony formation of PC3 human tumor cell lines; format: functional; outline: as §2
PC-3 [8] = experiment: The concentration to inhibit cell proliferation of PC3 human tumor cell lines using the sulforhodamine B assay; format: functional; outline: as §4
LNCaP [9] = experiment: The concentration to inhibit cell proliferation of LNCaP human tumor cell lines; format: functional
LNCaP [10] = experiment: The concentration to inhibit cell proliferation of LNCaP human tumor cell lines using the sulforhodamine B assay; format: functional; outline: as §4
MCF7 [11] = experiment: The concentration to inhibit cell proliferation of MCF-7 human tumor cell lines; format: functional; outline: as §1

Row | Compound | Inhibition (PC-3 [1]) [%] | Inhibition (Ishikawa) [%] | Inhibition (MCF7 [2]) [%] | Inhibition (Homo sapiens) [%] | Inhibition (MDA-MB-231 [3]) [%] | Inhibition (MCF7 [4]) [%] | Inhibition (MDA-MB-231 [5]) [%] | Inhibition (MDA-MB-231 [6]) [%] | Inhibition (PC-3 [7]) [%] | Inhibition (PC-3 [8]) [%] | Inhibition (LNCaP [9]) [%] | Inhibition (LNCaP [10]) [%] | Inhibition (MCF7 [11]) [%]
1 | NCCCC[C@H](NC(=O)[C@H](Cc1c[nH]c2ccccc12)NC(=O)[C@H](CC(=O)O)NC(=O)[C@H](Cc1c[nH]cn1)NC(=O)[C@H](CO)NC(=O)[C@H](Cc1c[nH]c2ccccc12)NC(=O)[C@H](Cc1c[nH]cn1)NC(=O)[C@@H]1CCC(=O)N1)C(=O)N1CCC[C@H]1C(=O)NCC(N)=O | 14 | 18 | 45 | 18 | 19 | 20 | 44 | 18 | 21 | 12 | 32 | 40 | 18
2 | NCCCC[C@H](NC(=O)[C@H](Cc1ccccc1)NC(=O)[C@H](CC(=O)O)NC(=O)[C@H](Cc1c[nH]cn1)NC(=O)[C@H](CO)NC(=O)[C@H](Cc1c[nH]c2ccccc12)NC(=O)[C@H](Cc1c[nH]cn1)NC(=O)[C@@H]1CCC(=O)N1)C(=O)N1CCC[C@H]1C(=O)NCC(N)=O |  |  | 26 |  |  |  | 21 |  |  |  |  |  | 
3 | NCCCC[C@H](NC(=O)[C@H](Cc1c[nH]c2ccccc12)NC(=O)[C@H](CC(=O)O)NC(=O)[C@H](Cc1c[nH]cn1)NC(=O)[C@H](CO)NC(=O)[C@H](Cc1c[nH]c2ccccc12)NC(=O)[C@H](Cc1c[nH]cn1)NC(=O)[C@@H]1CCC(=O)N1)C(=O)N1CC=C[C@H]1C(=O)NCC(N)=O |  | 21 | 42 |  | 18 | 19 | 42 |  | 19 | 14 |  |  | 
4 | C[C@@H](NC(=O)[C@@H]1CCCN1C(=O)[C@H](CCCCN)NC(=O)[C@H](Cc1c[nH]c2ccccc12)NC(=O)[C@H](CC(=O)O)NC(=O)[C@H](Cc1c[nH]cn1)NC(=O)[C@H](CO)NC(=O)[C@H](Cc1c[nH]c2ccccc12)NC(=O)[C@H](Cc1c[nH]cn1)NC(=O)[C@@H]1CCC(=O)N1)C(N)=O |  | 6 | 4 |  | 8 | 8 | 15 |  | 3 | 2 |  |  | 
5 | NCCCC[C@H](NC(=O)[C@H](Cc1cn(C=O)c2ccccc12)NC(=O)[C@H](CC(=O)O)NC(=O)[C@H](Cc1c[nH]cn1)NC(=O)[C@H](CO)NC(=O)[C@H](Cc1cn(C=O)c2ccccc12)NC(=O)[C@H](Cc1c[nH]cn1)NC(=O)[C@@H]1CCC(=O)N1)C(=O)N1CC=C[C@H]1C(=O)NCC(N)=O |  | 24 | 31 |  |  |  | 32 |  | 20 |  |  |  | 
6 | CC(C)C[C@H](NC(=O)CNC(=O)[C@H](Cc1ccc(O)cc1)NC(=O)[C@H](CO)NC(=O)[C@H](Cc1c[nH]c2ccccc12)NC(=O)[C@H](Cc1c[nH]cn1)NC(=O)[C@@H]1CCC(=O)N1)C(=O)N[C@@H](CCCN=C(N)N)C(=O)N1CCC[C@H]1C(=O)NCC(N)=O |  | 17 | 27 |  |  |  | 29 |  | 15 |  |  |  | 
7 | NC(=O)CNC(=O)[C@@H]1CCCN1C(=O)[C@@H]1CCCCNC(=O)C[C@H](NC(=O)[C@H](Cc2c[nH]cn2)NC(=O)[C@H](CO)NC(=O)[C@H](Cc2c[nH]c3ccccc23)NC(=O)[C@H](Cc2c[nH]cn2)NC(=O)[C@@H]2CCC(=O)N2)C(=O)N[C@@H](Cc2c[nH]c3ccccc23)C(=O)N1 |  | 16 | 44 |  | 16 | 20 | 27 |  | 18 | 11 |  |  | 
8 | NCCCC[C@H](NC(=O)[C@H](Cc1c[nH]c2ccccc12)NC(=O)[C@H](Cc1c[nH]cn1)NC(=O)[C@@H]1CCC(=O)N1)C(=O)N[C@@H](Cc1c[nH]cn1)C(=O)N[C@@H](CC(=O)O)C(=O)N[C@@H](Cc1c[nH]c2ccccc12)C(=O)N[C@@H](CCCCN)C(=O)N1CCC[C@H]1C(=O)NCC(N)=O |  | 21 | 40 |  |  |  | 35 |  | 15 |  |  |  | 
9 | CC(=O)NCCCC[C@H](NC(=O)[C@H](Cc1c[nH]c2ccccc12)NC(=O)[C@H](Cc1c[nH]cn1)NC(=O)[C@@H]1CCC(=O)N1)C(=O)N[C@@H](Cc1c[nH]cn1)C(=O)N[C@@H](CC(=O)O)C(=O)N[C@@H](Cc1c[nH]c2ccccc12)C(=O)N[C@@H](CCCCN)C(=O)N1CCC[C@H]1C(=O)NCC(N)=O |  | 14 | 52 |  |  |  | 42 |  | 12 |  |  |  | 
10 | NCCCC[C@H](NC(=O)[C@H](Cc1c[nH]c2ccccc12)NC(=O)[C@H](CCC(=O)O)NC(=O)[C@H](Cc1c[nH]cn1)NC(=O)[C@H](CO)NC(=O)[C@H](Cc1c[nH]c2ccccc12)NC(=O)[C@H](Cc1c[nH]cn1)NC(=O)[C@@H]1CCC(=O)N1)C(=O)N1CCC[C@H]1C(=O)NCC(N)=O |  | 5 | 44 |  | 27 | 17 | 25 |  | 20 | 12 |  |  | 
11 | NCCCC[C@H](NC(=O)[C@H](CO)NC(=O)[C@H](Cc1c[nH]c2ccccc12)NC(=O)[C@H](Cc1c[nH]cn1)NC(=O)[C@@H]1CCC(=O)N1)C(=O)N[C@H]1CC(=O)NCCCC[C@@H](C(=O)N2CCC[C@H]2C(=O)NCC(N)=O)NC(=O)[C@H](Cc2c[nH]c3ccccc23)NC1=O |  | 13 | 44 |  | 21 | 19 | 27 |  | 11 | 16 |  |  | 
12 | NCCCC[C@H](NC(=O)[C@H](CO)NC(=O)[C@H](Cc1c[nH]c2ccccc12)NC(=O)[C@H](Cc1c[nH]cn1)NC(=O)[C@@H]1CCC(=O)N1)C(=O)N[C@@H](CC(=O)O)C(=O)N[C@@H](Cc1c[nH]c2ccccc12)C(=O)N[C@@H](CCCCN)C(=O)N1CCC[C@H]1C(=O)NCC(N)=O |  | 6 | 5 |  | 2 | 4 | 4 |  | 0 |  |  |  | 
13 | CCNC(=O)[C@@H]1CCCN1C(=O)[C@H](CCCCN)NC(=O)[C@H](Cc1c[nH]c2ccccc12)NC(=O)[C@H](CC(=O)O)NC(=O)[C@H](Cc1c[nH]cn1)NC(=O)[C@H](CO)NC(=O)[C@H](Cc1c[nH]c2ccccc12)NC(=O)[C@H](Cc1c[nH]cn1)NC(=O)[C@@H]1CCC(=O)N1 ([pGlu]HWSHDWKP-NHEt) |  | 13 | 28 |  | 32 | 20 | 27 |  | 22 | 15 |  |  | 
